Values after ≈ are worked out from the molar mass of the structure shown.
Experiments:
[1] = Water solubility of the compound; type: ADME; conditions: read-out: S
Summary of the method: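 Aqueous solubility by HPLC on a phenyl column. Mobile phases were 50% methanol/water and acetonitrile. The standard curve came from about 0.5 mg sample in 1 mL methanol with serial dilutions, plotting concentration against HPLC peak area. For samples, about 0.4 mg was placed in 9 mL water and sonicated 15 min in a cold-water bath.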

B16 [2] = experiment: The compound was tested for Cytotoxic concentration against B16 melanoma cells relative to paclitaxel; type: functional; conditions: Mus musculus, B16, read-out: ED50
B16 [3] = experiment: The compound was tested for Cytotoxic concentration against B16 melanoma cells.; type: functional; conditions: Mus musculus, B16, read-out: ED50
[4] = Water solubility relative to Paclitaxel solubility; type: ADME; conditions: buffer
Summary of the method: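 Solubility in water by HPLC on a phenyl column: mobile phase A, 50% methanol/50% water; mobile phase B, acetonitrile. About 0.4 mg compound placed in 9 mL water in a 10 mL volumetric flask, sonicated 15 min in cold water. Quantified against a methanol standard curve (about 0.5 mg/mL serially diluted) of concentration vs HPLC peak area. Reported in µg/mL and as a ratio to paclitaxel solubility.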

Tubulin (Bos taurus) [5] = target: T1, Tubulin (Bos taurus) (UniProt Q6B856+Q862L2+Q862F3); experiment: Promotion of tubulin polymerization
Tubulin (Bos taurus) [6] = target: T1, Tubulin (Bos taurus); experiment: ED50 relative to paclitaxel in promoting tubulin polymerization
[7] = Ratio of ED50 in microtubule assembly in presence of paclitaxel to only compound; type: functional
Summary of the method: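 Bovine brain tubulin purified by three temperature-dependent assembly-disassembly cycles plus phosphocellulose-biogel P-10 chromatography, cleared at 27000g for 10 min. Varied compound levels incubated with 10 μM tubulin and 0.5 mM GTP in PEM buffer (0.1 M Pipes pH 6.9, 1 mM MgSO₄, 1 mM EGTA), 37 °C, 15 min. Spun at 40000g for 4 min; supernatant protein by Bradford. […] Ratio against paclitaxel ED50.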

Structure (SMILES)	solubility [1]	EC50 (B16 [2])	EC50 (B16 [3])	Ratio [4]	ED50 (Tubulin (Bos taurus) [5])	ED50 (Tubulin (Bos taurus) [6])	Ratio [7]
CC(=O)O[C@@]12CO[C@@H]1C[C@H](O)[C@@]1(C)C(=O)[C@H](O)C3=C(C)[C@@H](OC(=O)[C@H](O)[C@@H](NC(=O)CC(C)(C)C)C(C)(C)C)C[C@@](O)([C@@H](OC(=O)c4ccccc4)[C@H]21)C3(C)C	0.026 mg/mL (≈ 33.1 µM)	0.029 µM	0.104 µM	87	0.5 µM	1.05 µM	
CC(=O)O[C@@]12CO[C@@H]1C[C@H](O)[C@@]1(C)C(=O)[C@H](O)C3=C(C)[C@@H](OC(=O)[C@H](O)[C@@H](NC(=O)c4ccccc4)C(C)(C)C)C[C@@](O)([C@@H](OC(=O)c4ccccc4)[C@H]21)C3(C)C	0.0028 mg/mL (≈ 3.54 µM)			9.3	1.7 µM	0.93 µM	
CC(=O)O[C@@]12CO[C@@H]1C[C@H](O)[C@@]1(C)C(=O)[C@H](O)C3=C(C)[C@@H](OC(=O)[C@H](O)[C@@H](NC(=O)OC(C)(C)C)C(C)(C)C)C[C@@](O)([C@@H](OC(=O)c4ccccc4)[C@H]21)C3(C)C	0.028 mg/mL (≈ 35.5 µM)	0.0313 µM	0.0125 µM	93	0.35 µM	0.93 µM	
CC(=O)O[C@@]12CO[C@@H]1C[C@H](O)[C@@]1(C)C(=O)[C@H](O)C3=C(C)[C@@H](OC(=O)[C@H](O)[C@@H](NC(=O)Nc4ccccc4)C(C)(C)C)C[C@@](O)([C@@H](OC(=O)c4ccccc4)[C@H]21)C3(C)C	0.0014 mg/mL (≈ 1.74 µM)	0.0268 µM	0.0188 µM	4.7	0.33 µM	1.04 µM	
CCCCCCOC(=O)N[C@H]([C@@H](O)C(=O)O[C@H]1C[C@@]2(O)[C@@H](OC(=O)c3ccccc3)[C@@H]3[C@]4(OC(C)=O)CO[C@@H]4C[C@H](O)[C@@]3(C)C(=O)[C@H](O)C(=C1C)C2(C)C)C(C)(C)C		0.0313 µM	0.37 µM		2.1 µM	0.93 µM	2.3
CC(=O)O[C@@]12CO[C@@H]1C[C@H](O)[C@@]1(C)C(=O)[C@H](O)C3=C(C)[C@@H](OC(=O)[C@H](O)[C@@H](NC(=O)C(C)(C)C)C(C)(C)C)C[C@@](O)([C@@H](OC(=O)c4ccccc4)[C@H]21)C3(C)C		0.029 µM	0.93 µM		1.35 µM	1.05 µM	1.3
CCCCOC(=O)N[C@H]([C@@H](O)C(=O)O[C@H]1C[C@@]2(O)[C@@H](OC(=O)c3ccccc3)[C@@H]3[C@]4(OC(C)=O)CO[C@@H]4C[C@H](O)[C@@]3(C)C(=O)[C@H](O)C(=C1C)C2(C)C)C(C)(C)C	0.027 mg/mL (≈ 34.3 µM)	0.0313 µM	0.064 µM	90	0.8 µM	0.93 µM	
CC(=O)O[C@@]12CO[C@@H]1C[C@H](O)[C@@]1(C)C(=O)[C@H](O)C3=C(C)[C@@H](OC(=O)[C@H](O)[C@@H](NC(=O)NC(C)(C)C)C(C)(C)C)C[C@@](O)([C@@H](OC(=O)c4ccccc4)[C@H]21)C3(C)C	0.029 mg/mL (≈ 36.9 µM)	0.029 µM	0.026 µM	97	0.63 µM	1.05 µM	
CC(=O)O[C@@]12CO[C@@H]1C[C@H](O)[C@@]1(C)C(=O)[C@H](O)C3=C(C)[C@@H](OC(=O)[C@H](O)[C@@H](NC(=O)OCC(C)C)C(C)(C)C)C[C@@](O)([C@@H](OC(=O)c4ccccc4)[C@H]21)C3(C)C	0.028 mg/mL (≈ 35.5 µM)			93	0.5 µM	0.93 µM	
CCC(C)(C)OC(=O)N[C@H]([C@@H](O)C(=O)O[C@H]1C[C@@]2(O)[C@@H](OC(=O)c3ccccc3)[C@@H]3[C@]4(OC(C)=O)CO[C@@H]4C[C@H](O)[C@@]3(C)C(=O)[C@H](O)C(=C1C)C2(C)C)C(C)(C)C	0.026 mg/mL (≈ 32.4 µM)	0.0313 µM	0.018 µM	87	0.42 µM	0.93 µM	
CC(=O)O[C@@]12CO[C@@H]1C[C@H](O)[C@@]1(C)C(=O)[C@H](O)C3=C(C)[C@@H](OC(=O)[C@H](O)[C@@H](/N=C(/S)NC(C)(C)C)C(C)(C)C)C[C@@](O)([C@@H](OC(=O)c4ccccc4)[C@H]21)C3(C)C		0.0244 µM	> 1 µM		3.2 µM	0.9 µM	3.6
CC(=O)O[C@@]12CO[C@@H]1C[C@H](O)[C@@]1(C)C(=O)[C@H](O)C3=C(C)[C@@H](OC(=O)[C@H](O)[C@@H](NC(=O)Oc4ccccc4)C(C)(C)C)C[C@@](O)([C@@H](OC(=O)c4ccccc4)[C@H]21)C3(C)C		0.0313 µM	> 1 µM		1.3 µM	0.93 µM	1.4
CC(=O)O[C@H]1C(=O)[C@@]2(C)[C@H]([C@H](OC(=O)c3ccccc3)[C@]3(O)C[C@H](OC(=O)[C@H](O)[C@@H](NC(=O)c4ccccc4)c4ccccc4)C(C)=C1C3(C)C)[C@]1(OC(C)=O)CO[C@@H]1C[C@@H]2O [PACLITAXEL]	0.0003 mg/mL (≈ 0.351 µM)			1			
CC(=O)O[C@@]12CO[C@@H]1C[C@H](O)[C@@]1(C)C(=O)[C@H](O)C3=C(C)[C@@H](OC(=O)[C@H](O)[C@@H](NC(=O)OC(C)(C)C)c4ccccc4)C[C@@](O)([C@@H](OC(=O)c4ccccc4)[C@H]21)C3(C)C.O.O.O [DOCETAXEL]	0.005 mg/mL	0.027 µM	0.011 µM	17	0.51 µM	1.14 µM	0.45
